Data on one compound can be found in ChEMBL document CHEMBL4619802, “Discovery and Characterization of Pure RhlR Antagonists against Pseudomonas aeruginosa Infections” (J Med Chem, 2020).

In assay [1] the test system is Pseudomonas aeruginosa. The experiment in a line: Antibacterial activity against Pseudomonas aeruginosa assessed as bacterial growth at 100 uM incubated for 24 hrs relative to control. In kind it is functional. Summed up:
(§1)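 P. aeruginosa overnight culture (OD595 1.0) diluted 1:20 in AB medium (pH 7.5, 1% glucose, casamino acids, arginine) with compound, in borosilicate bottles, 37 °C for 24 h without shaking. Growth taken as OD595 of the suspended culture. Attached cells washed twice with PBS, stained with 0.1% crystal violet for 10 min, dye eluted in ethanol and read at 545 nm.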

Assay [2] concerns Pseudomonas aeruginosa. In words: Antibacterial activity against Pseudomonas aeruginosa assessed as bacterial growth at 10 uM incubated for 24 hrs relative to control. The class given is functional. The procedure, abridged: as §1
Assay [3] deals with T1, Transcriptional activator protein LasR (Pseudomonas aeruginosa (strain ATCC 15692 / PAO1 / 1C / PRS 101 / LMG12228)) (UniProt P25084).
T1 sequence (whole entry): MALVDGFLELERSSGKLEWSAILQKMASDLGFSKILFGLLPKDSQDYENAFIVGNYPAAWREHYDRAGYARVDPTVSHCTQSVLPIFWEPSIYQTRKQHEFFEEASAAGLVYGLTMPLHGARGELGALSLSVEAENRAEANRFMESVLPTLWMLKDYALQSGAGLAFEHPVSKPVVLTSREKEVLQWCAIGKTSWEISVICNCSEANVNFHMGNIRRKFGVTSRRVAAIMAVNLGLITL
The experiment in a line: Agonist activity at Pseudomonas aeruginosa LasR expressed in Escherichia coli DH5alpha at 0.1 to 10 uM incubated for 1.5 hrs by luminescence reporter gene assay. (In general: In a reporter assay the amount or activity of a reporter protein is the signal.)

Assay [4] concerns the target T2, Transcriptional regulator MvfR (Pseudomonas aeruginosa PA14) (UniProt A0A072ZLE6).
T2 sequence (whole entry): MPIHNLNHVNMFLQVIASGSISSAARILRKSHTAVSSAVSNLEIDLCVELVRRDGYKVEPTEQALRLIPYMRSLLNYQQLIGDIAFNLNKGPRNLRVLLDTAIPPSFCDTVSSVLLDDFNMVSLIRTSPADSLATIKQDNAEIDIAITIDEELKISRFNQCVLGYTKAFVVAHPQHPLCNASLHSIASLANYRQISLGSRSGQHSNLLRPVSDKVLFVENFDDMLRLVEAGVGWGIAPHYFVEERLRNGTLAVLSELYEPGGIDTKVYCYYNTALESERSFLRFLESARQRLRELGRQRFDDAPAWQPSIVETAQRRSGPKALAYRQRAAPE
In words: Agonist activity at Pseudomonas aeruginosa PqsR expressed in Escherichia coli DH5alpha at 0.1 to 10 uM incubated for 1.5 hrs by luminescence reporter gene assay.

Assay [5] concerns the target T2, Transcriptional regulator MvfR (Pseudomonas aeruginosa PA14). The experiment in a line: Antagonist activity at Pseudomonas aeruginosa PqsR expressed in Escherichia coli DH5alpha at 0.1 to 10 uM incubated for 1.5 hrs by luminescence reporter gene assay.
Assay [6] relates to Pseudomonas aeruginosa. The experiment in a line: Effect on extracellular polymeric substance in biofilm of Pseudomonas aeruginosa assessed as reduction in carbohydrate level at 10 uM relative to control. In kind it is functional. The arrangement: scale not given: the % may be the effect or the level left. Summed up: (§2)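 Biofilm scraped from drip-flow reactor slides and resuspended in 0.01 M KCl. Sonicated 4 cycles of 5 s on/5 s off, supernatant filtered through 0.22 µm. Protein by Lowry/Folin, read at OD750. Carbohydrate by sulfuric acid 30 min then 5% phenol at 90 °C for 5 min, read at OD490. Each divided by OD595.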

Assay [7] has as its system Pseudomonas aeruginosa. In words: Effect on extracellular polymeric substance in biofilm of Pseudomonas aeruginosa assessed as reduction in protein level at 10 uM relative to control. The class given is functional. The arrangement: scale not given: the % may be the effect or the level left. Summed up:
as §2

Assay [8] has as its system Pseudomonas aeruginosa. In words: Downregulation of rhlA expression in biofilm of Pseudomonas aeruginosa at 10 uM after 24 hrs by RT-qPCR analysis relative to control. In kind it is functional. The procedure, abridged: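 P. aeruginosa (OD595 1.0) diluted 1:20 in AB medium with compound in borosilicate bottles, 37 °C for 24 h. Total RNA extracted from biofilm cells and run by SYBR RT-qPCR with QS-gene primers. Cycling: 95 °C 10 s, then 40 cycles of 95 °C 10 s and 60 °C 10 s.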

Assay [9] has as its system Pseudomonas aeruginosa. In words: Effect on pycocyanin production in Pseudomonas aeruginosa harboring RhlR mutant at 10 uM after 24 hrs by […]. The class given is functional, organism-based. Summed up: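 P. aeruginosa overnight culture (OD595 = 1.0) was diluted 1:100 in AB medium with compounds or controls at 0–10 µM and grown at 37 °C for 24 h. Pyocyanin was extracted from the supernatant with 50% TFA at 37 °C for 1 h, then filtered. It was quantified by C18 HPLC (99:1 water/TFA, 0.5 mL/min, 25 °C) as peak height at the 20 min retention time.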

Assay [10] concerns Pseudomonas aeruginosa. The experiment in a line: Downregulation of rhlA expression in Pseudomonas aeruginosa harboring RhlR mutant up to 10 uM after 24 hrs by RT-qPCR method. In kind it is functional, organism-based. Summed up:
(§3)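 P. aeruginosa overnight culture (OD595 = 1.0) was diluted 1:20 in AB medium (pH 7.5) with compounds or controls at 0–10 µM. It was grown statically in borosilicate bottles at 37 °C for 24 h, and biofilm cells were collected. Total RNA was extracted with TRI reagent. SYBR-based RT-qPCR used QS gene primers: 95 °C 10 s, then 40 cycles of 95 °C 10 s and 60 °C 10 s.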
For orientation: Quantitative PCR measures a nucleic acid by following its amplification.

The test system of assay [11] is Pseudomonas aeruginosa. The experiment in a line: Downregulation of phzC1 expression in Pseudomonas aeruginosa harboring RhlR mutant up to 10 uM after 24 hrs by RT-qPCR method. In kind it is functional, organism-based. Summed up: as §3
The subject of assay [12] is Pseudomonas aeruginosa. In words: Effect on lasR expression in Pseudomonas aeruginosa harboring RhlR mutant up to 10 uM after 24 hrs by RT-qPCR method. The class given is functional, organism-based. The procedure, abridged:
as §3

The subject of assay [13] is Pseudomonas aeruginosa. The experiment in a line: Effect on lasB expression in Pseudomonas aeruginosa harboring RhlR mutant up to 10 uM after 24 hrs by RT-qPCR method. The class given is functional, organism-based. The procedure, abridged:
as §3

The subject of assay [14] is Pseudomonas aeruginosa. The experiment in a line: Effect on pqsR expression in Pseudomonas aeruginosa harboring RhlR mutant up to 10 uM after 24 hrs by RT-qPCR method. The class given is functional, organism-based. The procedure, abridged: as §3
Assay [15] deals with Pseudomonas aeruginosa. The experiment in a line: Antibacterial activity against Pseudomonas aeruginosa infected in Tenebrio molitor larvae assessed as larvae survival at 10 uM incubated for 20 days and measured every 5 days. The class given is functional. The procedure, abridged:
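P. aeruginosa overnight culture (OD595 = 1.0) was centrifuged, and the supernatant passed through a 0.22 µm filter. 10 µL was injected into T. molitor larvae by syringe needle, with compounds or controls at 0–10 µM. Larvae were kept in Petri dishes at 25 °C for 20 days, and mortality was scored every 5 days.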

Each structure is given as a SMILES string. Active and inactive are the calls of the source. The calls are words filed in the database; no cut-off is given here.

As for `CCCC(=O)C#Cc1ccc(F)c(F)c1`, the Activity was 99% with Pseudomonas aeruginosa [1]; 103% in the assay with Pseudomonas aeruginosa [2]; 39% in the assay with Pseudomonas aeruginosa [6]; 72% in the assay on Pseudomonas aeruginosa [7]; 65 - 79% in the assay with Pseudomonas aeruginosa [8]. The outcome (in [3]; in assay [4]; in assay [5]; in the assay with Pseudomonas aeruginosa [9]; with Pseudomonas aeruginosa [12]; with Pseudomonas aeruginosa [13]) was inactive. Moreover, the outcome in the assay on Pseudomonas aeruginosa [14] was inactive. Moreover, the result in the assay with Pseudomonas aeruginosa [10] and with Pseudomonas aeruginosa [11] was Active. Further, the survival at 10 µM in the assay on Pseudomonas aeruginosa [15] was 80%.
